Results of several laboratories.
Compare with care: the assays were run in different laboratories.
CNR1: Cannabinoid receptor 1 (CNR1, Homo sapiens, UniProt P21554)
OPRK1: Kappa-type opioid receptor (OPRK1, Homo sapiens, UniProt P41145)
PFF0160c: Dihydroorotate dehydrogenase (quinone), mitochondrial (PFF0160c, Plasmodium falciparum, UniProt Q08210)

Cc1c(C(=O)N[C@H]2CC[C@H](N)CC2)nn(-c2ccc(Cl)cc2Cl)c1-c1ccc(Cl)cc1  Kb (CNR1; calcium signal, antagonist): > 10 µM
Clc1ccc(CSc2nnc(-c3ccccn3)n2Cc2cccs2)cc1Cl  EC50 (OPRK1; β-arrestin recruitment, agonist): 0.64 µM
Cc1cc(Nc2ccc(Cl)cc2)n2nc(OCCN(C)C)nc2n1  IC50 (PFF0160c; enzyme activity, inhibitor): > 10 µM
Cc1c(C(=O)N[C@H]2CC[C@H](NS(C)(=O)=O)CC2)nn(-c2ccc(Cl)cc2Cl)c1-c1ccc(Cl)cc1  Kb (CNR1; calcium signal, antagonist): > 10 µM
CNC(=O)[C@@]12C[C@@H]1[C@@H](n1cnc3c(NC)nc(C#Cc4ccc(F)c(F)c4)nc31)[C@H](O)[C@@H]2O  Ki (OPRK1; cell-free assay): > 10 µM
COCCc1nc2nc(C)cc(Nc3ccc(Cl)cc3)n2n1  IC50 (PFF0160c; enzyme activity, inhibitor): > 10 µM
CNc1nc(C#Cc2ccc(Cl)s2)nc2c1ncn2[C@H]1[C@H](O)[C@H](O)[C@]2(C(=O)O)C[C@H]12  Ki (OPRK1; cell-free assay): > 10 µM
Cc1c(C(=O)N2CCC(NC(=O)Nc3ccc(C#N)cc3)(c3ccccc3)CC2)nn(-c2ccc(Cl)cc2Cl)c1-c1ccc(Cl)cc1  Kb (CNR1; calcium signal, antagonist): > 10 µM
CNCc1nc2nc(C)cc(Nc3ccc(Cl)cc3)n2n1  IC50 (PFF0160c; enzyme activity, inhibitor): > 10 µM
CNC(=O)[C@@]12C[C@@H]1[C@@H](n1ccc3c(NC)ncnc31)[C@H](O)[C@@H]2O  Ki (OPRK1; cell-free assay): > 10 µM
